Data on 13 compounds can be found in ChEMBL document CHEMBL3351992, “Modular assembly of purine-like bisphosphonates as inhibitors of HIV-1 reverse transcriptase” (J Med Chem, 2014).

Activity calls are given as the source filed them. The rule behind the calls is not given here. Some results are limits rather than exact numbers.

Test [1] concerns the target Human immunodeficiency virus type 1 reverse transcriptase (Human immunodeficiency virus 1, UniProt Q72547). Nature of the test: Inhibition of wild type HIV1 reverse transcriptase assessed as inhibition of DNA primer extension using [8-3H(N)]-dATP by scintillation proximity assay. The method in brief: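 Biotinylated PPT80 DNA template annealed to DNA PPT primer (50 nM hybrid), preincubated 5 min at 37 °C with inhibitor in 50 mM Tris pH 7.8, 50 mM NaCl, 6 mM MgCl2, 4 μM dCTP/dGTP/dTTP, 0.5 μM [8-3H]-dATP. Purified RT added and reaction run 5 min. Quenched with EDTA plus streptavidin SPA beads. Beads counted after ~8 h settling. Ten-point 3-fold dilutions from 100 μM to 10 nM, DMSO ≤5%. Activity taken relative to uninhibited controls. IC50 from variable-slope sigmoidal fit; triplicate determinations.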
For orientation: In a scintillation proximity assay essentially only radioactivity close to the scintillant gives light.

Test [2] concerns the target T1, Farnesyl pyrophosphate synthase (Homo sapiens) (UniProt P14324).
T1 sequence (whole entry): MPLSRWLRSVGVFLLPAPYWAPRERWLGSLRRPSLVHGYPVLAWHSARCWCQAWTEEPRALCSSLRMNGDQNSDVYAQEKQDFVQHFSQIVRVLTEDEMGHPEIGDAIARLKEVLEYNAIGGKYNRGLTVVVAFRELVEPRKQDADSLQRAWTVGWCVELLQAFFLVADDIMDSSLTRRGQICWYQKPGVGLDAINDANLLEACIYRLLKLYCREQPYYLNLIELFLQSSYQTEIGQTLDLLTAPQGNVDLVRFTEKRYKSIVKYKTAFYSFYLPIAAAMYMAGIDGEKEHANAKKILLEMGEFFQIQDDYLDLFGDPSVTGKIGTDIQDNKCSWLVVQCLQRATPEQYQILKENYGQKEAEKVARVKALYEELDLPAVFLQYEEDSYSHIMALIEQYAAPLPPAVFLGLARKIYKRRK
Nature of the test: Inhibition of human FPPS at 10 uM.

The target of test [3] is T2, Geranylgeranyl pyrophosphate synthase (Homo sapiens) (UniProt O95749).
T2 sequence (whole entry): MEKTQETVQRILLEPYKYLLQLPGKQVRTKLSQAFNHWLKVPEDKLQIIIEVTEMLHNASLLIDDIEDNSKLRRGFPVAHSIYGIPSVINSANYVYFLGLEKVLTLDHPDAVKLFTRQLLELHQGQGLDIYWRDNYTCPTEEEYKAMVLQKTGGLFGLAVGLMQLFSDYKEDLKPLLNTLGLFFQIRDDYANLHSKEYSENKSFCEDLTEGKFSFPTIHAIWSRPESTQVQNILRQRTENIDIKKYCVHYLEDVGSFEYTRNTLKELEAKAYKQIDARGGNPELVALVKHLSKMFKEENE
Description: Inhibition of human GGPPS at 10 uM.

For test [4], the target named is Human immunodeficiency virus type 1 reverse transcriptase (Human immunodeficiency virus 1, UniProt Q72547, K65R). Nature of the test: Inhibition of wild type HIV1 reverse transcriptase K65R mutant assessed as inhibition of DNA primer extension using [8-3H(N)]-dATP by scintillation proximity assay. The method in brief:
(§1)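 50 nM biotinylated PPT80 template/PPT primer and inhibitor (10-step 3-fold series, 100 μM–10 nM final, DMSO ≤5%) were preincubated 5 min at 37 °C. Buffer: 50 mM Tris pH 7.8, 50 mM NaCl, 6 mM MgCl2, 4 μM dCTP/dGTP/dTTP, 0.5 μM [3H]dATP. RT started the 5-min reaction, stopped with EDTA/streptavidin SPA beads. Counts were normalized to uninhibited controls; IC50 from variable-slope sigmoid fit.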

Test [5] relates to Human immunodeficiency virus type 1 reverse transcriptase (Human immunodeficiency virus 1), Q72547 [K65R]. Description: Inhibition of wild type HIV1 reverse transcriptase K65R mutant assessed as inhibition of DNA primer extension using [8-3H(N)]-dATP by scintillation proximity assay relative to wild type.
Test [6] has as its target Human immunodeficiency virus type 1 reverse transcriptase (Human immunodeficiency virus 1, UniProt Q72547, M184V). Description: Inhibition of wild type HIV1 reverse transcriptase M184V mutant assessed as inhibition of DNA primer extension using [8-3H(N)]-dATP by scintillation proximity assay. The method in brief: as §1
Test [7] relates to Human immunodeficiency virus type 1 reverse transcriptase (Human immunodeficiency virus 1), Q72547 [M184V]. Description: Inhibition of wild type HIV1 reverse transcriptase M184V mutant assessed as inhibition of DNA primer extension using [8-3H(N)]-dATP by scintillation proximity assay relative to wild type.
The target in test [8] is T1, Farnesyl pyrophosphate synthase (Homo sapiens). Description: Inhibition of human FPPS at 50 uM.
Test [9] addresses T2, Geranylgeranyl pyrophosphate synthase (Homo sapiens). Description: Inhibition of human GGPPS at 50 uM.

In the case of `O=C(O)C(=NNc1ccc(Cl)cc1)C(=O)O`, the IC50 (in general, the point on the concentration scale where inhibition reaches its midpoint) in test [1] amounted to 1.5 µM.
The same measure, in the same setting: then `CSc1nc2ncnc(NCC(P(=O)(O)O)P(=O)(O)O)c2cc1-c1ccsc1`, with 8.3 µM.
On to `CSc1nc2ncnc(NCC(P(=O)(O)O)P(=O)(O)O)c2cc1-c1ccccc1`, for which the half-inhibitory concentration (IC50) in test [1] was 1.1 µM; in test [4] it was 5.2 µM; in test [6] it was 0.6 µM. In addition, the inhibition – broadly, the drop in the measured response relative to a control, in per cent – in test [2] was determined as 75%. Also, in test [3], the inhibition result is “inactive”. In addition, the Ratio IC50 was determined as 3.4 in [5] and 0.4 in [7].
For the compound `COc1cccc(-c2cnc3ncnc(NCC(P(=O)(O)O)P(=O)(O)O)c3c2)c1`, in test [1], the IC50 was found to be 20 µM.
Consider `CSc1nc2ncnc(NC(P(=O)(O)O)P(=O)(O)O)c2cc1-c1ccc(OC(C)C)cc1`, for which the IC50 in test [1] was determined as 1.8 µM; in test [4], 1.8 µM; in [6], 1.4 µM. Besides, the inhibition in test [8] and in test [9] was under 10% each time. For the same compound, the Ratio IC50 was determined as 2.1 in test [5] and 1.6 in test [7].
On to `O=P(O)(O)C(Nc1ncnc2ncccc12)P(=O)(O)O`, for which, in test [1], the IC50 was over 50 µM.
Still for that read-out and setting: then `O=P(O)(O)C(CNc1ncnc2ncc(-c3ccsc3)cc12)P(=O)(O)O`, with 9 µM.
On to `CC(C)Oc1ccc(-c2cnc3ncnc(NC(P(=O)(O)O)P(=O)(O)O)c3c2)cc1`, for which the IC50 in test [1] came out at 10 µM.
Still for that read-out and setting: then `O=P(O)(O)C(Nc1ncnc2nc(-c3cccs3)ccc12)P(=O)(O)O`, with 10.4 µM.
Regarding `COc1cccc(-c2cc3c(NCC(P(=O)(O)O)P(=O)(O)O)ncnc3nc2SC)c1`, the 50% inhibitory concentration (IC50) in test [1] was determined as 2.4 µM; in test [4], 3.3 µM; in test [6], 4.2 µM. The inhibition in [2] is 75%. Besides, the inhibition entry in test [3] was “inactive”. For the same compound, the Ratio IC50 is 2.1 in test [5] and 2.7 in test [7].
As to `CSc1nc2ncnc(NCC(P(=O)(O)O)P(=O)(O)O)c2cc1-c1ccc(OC(C)C)cc1`, in [1], the concentration for half-maximal inhibition (IC50) stood at 7.1 µM.
On the same count and under the same terms, the figure for `O=P(O)(O)C(CNc1ncnc2ncccc12)P(=O)(O)O` is over 50 µM; for `CSc1ccc2c(NC(P(=O)(O)O)P(=O)(O)O)ncnc2n1` it is over 50 µM.
